Key:
Rattus norvegicus [1] = assay: Antiinflammatory activity in carrageenan-induced Wistar rat paw edema model assessed as increase in paw volume at 20 mg/kg, po measured 3 hrs after carrageenan challenge relative to control; format: functional
Procedure, shortened: (§1)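 Wistar rats of either sex (150–175 g), fasted 16 h overnight, groups of six; compound dosed orally at 20 mg/kg bw. 30 min later 0.1 ml of 1% carrageenan in normal saline injected into subplantar aponeurosis of left hind paw. Paw volume read by plethysmometer at 0, 3 and 5 h; increase in volume (ml, SEM) and % inhibition versus control.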

Rattus norvegicus [2] = assay: Antiinflammatory activity in carrageenan-induced Wistar rat paw edema model assessed as increase in paw volume at 20 mg/kg, po measured 5 hrs after carrageenan challenge relative to control; format: functional; procedure, shortened: as §1
Rattus norvegicus [3] = assay: Gastrointestinal toxicity in Wistar rat assessed as induction of gastric ulceration at 60 mg/kg, po; format: organism-based, Stomach; parameters: dose 60 mg/kg, route oral; conditions: in vivo
Procedure, shortened: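 Acute gastric ulcerogenicity in Wistar rats given 60 mg/kg bw orally. Animals sacrificed under deep ether anesthesia 6 h after treatment. Stomachs removed and opened along the greater curvature, then examined for lesions or bleeding.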

[4] = molecular target: Prostaglandin G/H synthase 1 (Ovis aries) (UniProt P05979); assay: Inhibition of recombinant COX1 at 0.05 uM
Chain of Prostaglandin G/H synthase 1 (Ovis aries) (P05979 whole entry, looked up): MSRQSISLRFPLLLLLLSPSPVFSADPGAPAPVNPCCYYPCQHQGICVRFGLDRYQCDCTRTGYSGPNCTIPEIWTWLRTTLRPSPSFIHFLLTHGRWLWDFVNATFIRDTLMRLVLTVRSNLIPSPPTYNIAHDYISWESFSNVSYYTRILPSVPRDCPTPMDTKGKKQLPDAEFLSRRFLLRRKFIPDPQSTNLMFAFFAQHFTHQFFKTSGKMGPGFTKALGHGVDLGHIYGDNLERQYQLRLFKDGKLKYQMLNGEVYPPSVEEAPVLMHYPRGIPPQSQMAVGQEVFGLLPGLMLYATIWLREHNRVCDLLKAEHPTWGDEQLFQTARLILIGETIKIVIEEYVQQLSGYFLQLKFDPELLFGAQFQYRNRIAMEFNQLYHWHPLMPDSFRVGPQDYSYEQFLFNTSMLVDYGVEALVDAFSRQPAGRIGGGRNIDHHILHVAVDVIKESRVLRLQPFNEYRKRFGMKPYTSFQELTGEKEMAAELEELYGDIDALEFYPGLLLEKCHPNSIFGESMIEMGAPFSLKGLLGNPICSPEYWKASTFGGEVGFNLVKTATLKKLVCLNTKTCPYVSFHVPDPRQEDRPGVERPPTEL

[5] = molecular target: Prostaglandin G/H synthase 2 (Ovis aries) (UniProt P79208); assay: Inhibition of recombinant COX2 at 0.05 uM
Chain of Prostaglandin G/H synthase 2 (Ovis aries) (P79208 whole entry, looked up): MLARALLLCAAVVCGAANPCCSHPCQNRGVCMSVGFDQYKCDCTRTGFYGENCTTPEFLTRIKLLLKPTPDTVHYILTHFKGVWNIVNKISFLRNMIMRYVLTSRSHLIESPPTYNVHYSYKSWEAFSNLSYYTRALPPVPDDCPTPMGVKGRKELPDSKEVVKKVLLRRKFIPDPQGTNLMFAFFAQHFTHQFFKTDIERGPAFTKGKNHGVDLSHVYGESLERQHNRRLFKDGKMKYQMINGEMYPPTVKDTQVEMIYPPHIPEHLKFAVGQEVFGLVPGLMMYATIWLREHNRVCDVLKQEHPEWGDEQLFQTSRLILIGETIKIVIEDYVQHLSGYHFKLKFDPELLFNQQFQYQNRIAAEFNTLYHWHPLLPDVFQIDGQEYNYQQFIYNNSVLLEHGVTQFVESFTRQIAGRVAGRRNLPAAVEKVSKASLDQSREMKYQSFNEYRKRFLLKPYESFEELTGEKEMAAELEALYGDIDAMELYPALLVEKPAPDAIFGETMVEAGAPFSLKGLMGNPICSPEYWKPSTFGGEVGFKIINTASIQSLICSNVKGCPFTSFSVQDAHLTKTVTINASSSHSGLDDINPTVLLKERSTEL

Compound `COc1ccc(C2=NN(c3ccc(S(N)(=O)=O)cc3)C(c3ccccc3Cl)C2)c(OC)c1` (stereo unspecified) has an Activity (Rattus norvegicus [1]) of 26.3% and an Activity (Rattus norvegicus [2]) of 46.3%.
Work on `Cc1cc(=O)oc2c(C3=NN(c4ccc(S(N)(=O)=O)cc4)C(c4cccc(O)c4)C3)c(O)ccc12` (stereo unspecified) yielded an Activity (Rattus norvegicus [1]) of 20% and an Activity (Rattus norvegicus [2]) of 30.6%.
`COc1ccc(C2CC(c3ccc(OC)cc3O)=NN2c2ccc(S(N)(=O)=O)cc2)cc1` (stereo unspecified) showed an Activity (Rattus norvegicus [1]) of 27% and an Activity (Rattus norvegicus [2]) of 37.3%.
With `COc1ccc(C2=NN(c3ccc(S(N)(=O)=O)cc3)C(c3ccccc3)C2)c(OC)c1` (stereo unspecified) the Activity (Rattus norvegicus [1]) was 70%, the Activity (Rattus norvegicus [2]) was 66.5% and the Activity (Rattus norvegicus [3]) was “Non-toxic”. For the same compound, the inhibition [4] was 73.2% and the inhibition [5] was 85.7%.
`COc1ccc(C2=NN(c3ccc(S(N)(=O)=O)cc3)C(c3cccc(O)c3)C2)c(OC)c1` (stereo unspecified) gave an Activity (Rattus norvegicus [1]) of 26.6% and an Activity (Rattus norvegicus [2]) of 5.3%.
`COc1ccc(C2CC(c3ccccc3O)=NN2c2ccc(S(N)(=O)=O)cc2)cc1OC` (stereo unspecified) showed an Activity (Rattus norvegicus [1]) of 52% and an Activity (Rattus norvegicus [2]) of 10.6%.
`COc1ccc(C2=NN(c3ccc(S(N)(=O)=O)cc3)C(c3ccccc3)C2)c(O)c1` (stereo unspecified) gave an Activity (Rattus norvegicus [1]) of 0% and an Activity (Rattus norvegicus [2]) of 0%.
`COc1ccc(C2CC(c3c(O)ccc4c(C)cc(=O)oc34)=NN2c2ccc(S(N)(=O)=O)cc2)cc1` (stereo unspecified) showed an Activity (Rattus norvegicus [1]) of 20% and an Activity (Rattus norvegicus [2]) of 10.6%.
`COc1ccc(C2=NN(c3ccc(S(N)(=O)=O)cc3)C(c3ccc(Cl)cc3)C2)c(O)c1` (stereo unspecified) gave an Activity (Rattus norvegicus [1]) of 28.6% and an Activity (Rattus norvegicus [2]) of 46.3%.
`COc1ccc(C2=NN(c3ccc(S(N)(=O)=O)cc3)C(c3cc(OC)c(OC)c(OC)c3)C2)c(OC)c1` (stereo unspecified) was tested, and the Activity (Rattus norvegicus [1]) was 83.3%, the Activity (Rattus norvegicus [2]) was 76.6% and the Activity (Rattus norvegicus [3]) was “Non-toxic”. For the same compound, the inhibition [4] was 30% and the inhibition [5] was 38.6%.
For `COc1ccc(C2CC(c3ccc(OC)cc3OC)=NN2c2ccc(S(N)(=O)=O)cc2)cc1` (stereo unspecified), the Activity (Rattus norvegicus [1]) was 49.3% and the Activity (Rattus norvegicus [2]) was 10.6%.
Work on `COc1ccc(C2=NN(c3ccc(S(N)(=O)=O)cc3)C(c3cccc(O)c3)C2)c(O)c1` (stereo unspecified) yielded an Activity (Rattus norvegicus [1]) of 33.3% and an Activity (Rattus norvegicus [2]) of 8.3%.
`COc1ccc(C2=NN(c3ccc(S(N)(=O)=O)cc3)C(c3ccc(OC)c(OC)c3)C2)c(O)c1` (stereo unspecified) gave an Activity (Rattus norvegicus [1]) of 9% and an Activity (Rattus norvegicus [2]) of 13%.
In the case of `COc1ccc(C2=NN(c3ccc(S(N)(=O)=O)cc3)C(c3cccc([N+](=O)[O-])c3)C2)c(OC)c1` (stereo unspecified), the Activity (Rattus norvegicus [1]) is reported as 68.8%, the Activity (Rattus norvegicus [2]) is reported as 57.6% and the Activity (Rattus norvegicus [3]) is reported as “Non-toxic”. For the same compound, the inhibition [4] was 58.8% and the inhibition [5] was 42.9%.
`COc1ccc(C2CC(c3ccccc3O)=NN2c2ccc(S(N)(=O)=O)cc2)cc1` (stereo unspecified) gave an Activity (Rattus norvegicus [1]) of 50% and an Activity (Rattus norvegicus [2]) of 41.3%.
Compound `Cc1ccc(-c2cc(C(F)(F)F)nn2-c2ccc(S(N)(=O)=O)cc2)cc1` [CELECOXIB] has an Activity (Rattus norvegicus [2]) of 40%.
In the case of `COc1ccc(C2=NN(c3ccc(S(N)(=O)=O)cc3)C(c3ccccc3Cl)C2)c(O)c1` (stereo unspecified), the Activity (Rattus norvegicus [1]) is reported as 60% and the Activity (Rattus norvegicus [2]) is reported as 35.3%.
In the case of `COc1ccc(C2=NN(c3ccc(S(N)(=O)=O)cc3)C(c3ccc(N(C)C)cc3)C2)c(OC)c1` (stereo unspecified), the Activity (Rattus norvegicus [1]) is reported as 79.6%, the Activity (Rattus norvegicus [2]) is reported as 79.6% and the Activity (Rattus norvegicus [3]) is reported as “Non-toxic”. The inhibition [4] was 60.9% and the inhibition [5] was 50%.
Work on `COc1ccc(C2=NN(c3ccc(S(N)(=O)=O)cc3)C(c3ccc(Cl)cc3)C2)c(OC)c1` (stereo unspecified) yielded an Activity (Rattus norvegicus [1]) of 25% and an Activity (Rattus norvegicus [2]) of 6.6%.
`COc1ccc(C2=NN(c3ccc(S(N)(=O)=O)cc3)C(c3cc(OC)c(OC)c(OC)c3)C2)c(O)c1` (stereo unspecified) showed an Activity (Rattus norvegicus [1]) of 0% and an Activity (Rattus norvegicus [2]) of 0%.

Source: ChEMBL document CHEMBL1139245, “Synthesis and antiinflammatory activity of some new 1,3,5-trisubstituted pyrazolines bearing benzene sulfonamide” (Bioorg Med Chem Lett, 2009)
